Results on 73 molecules are retold here after PubChem BioAssay AID624315 (Broad Institute, 2012).

Where “and” joins values, the source holds several entries; their conditions need not be identical. Equal entries are not always repeated. Calls of active or inactive are those of the source.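 How the source made its calls: active means compounds lowering cell ATP signal whose fitted IC50 is at or below twice the top valid tested dose; inconclusive means flat fit with 30 to 70% inhibition, or poor fit; inactive means the rest.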

System in one assay: not listed separately
Put plainly: SK-MEL-5 parental cell viability reduction, dose response, orthogonal assay for MITF inhibitor project, CellTiter-Glo luminescence, dry powder samples, set 3 (AID 624315). Particulars: SK-MEL-5 melanoma viability, CellTiter-Glo ATP, 24 h; at 35 µM (top of the series). Put shortly:
(§1)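 System: SK-MEL-5 human melanoma cells, parental non-reporter line; medium: phenol red-free medium; dosing: multiple compound concentrations delivered by pin transfer; incubation: 24 h treatment at 37 °C, 5 min RT before reading; detection: CellTiter-Glo luminescence measuring cellular ATP content; read-out basis: viability from ATP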
For `C=CCNC1=C(NCC=C)C(=O)c2ccccc2C1=O`, the activity change, negative = inhibition was -5.12% (inactive).

In the next assay the test system is SK-MEL-5 melanoma viability, CellTiter-Glo ATP, 24 h. The description is as above.
Details: not given
Put shortly:
as §1
Turning to `CN1CCN(C2=C(Nc3ccccc3)C(=O)c3ccccc3C2=O)CC1`, the IC50 is 23.4 µM.

Take `Cc1nc2ccccc2n1/N=C/c1ccc([N+](=O)[O-])s1`: the IC50 was 20.1 µM.

With `CCN1CCN(C2=C(NC(=O)c3ccccc3)C(=O)c3ccccc3C2=O)CC1`, the IC50 was 8.63 µM.

Turning to `O=C1C(NS(=O)(=O)c2cccs2)=C(N2CCCCC2)C(=O)c2ccccc21`, the IC50 was > 70 µM (inactive).

On to `COc1ccc(C2=C(NC(C)=O)C(=O)c3ccccc3C2=O)cc1`, for which the IC50 was 13.9 µM.

For the molecule `C=CCNC1=C(N2CCCCC2)C(=O)c2ccccc2C1=O`, the IC50 was 5.3 µM.

With `O=C1C(NS(=O)(=O)c2ccc(Br)cc2)=C(c2ccccc2)C(=O)c2ccccc21`, the IC50 was > 70 µM (inactive).

On to `CCN1CCN(C2=C(N(C)C(C)=O)C(=O)c3ccccc3C2=O)CC1`, for which the IC50 is 6.41 µM.

Turning to `CN1CCN(C2=C(NS(=O)(=O)c3ccc(Br)s3)C(=O)c3ccccc3C2=O)CC1`, the IC50 is 30 µM.

As for `O=C(NC1=C(c2ccc(OC(F)(F)F)cc2)C(=O)c2ccccc2C1=O)c1ccc(Br)cc1`, the IC50 is > 70 µM (inactive).

Turning to `O=C(NC1=C(c2ccc(Oc3ccccc3)cc2)C(=O)c2ccccc2C1=O)c1ccccc1`, the IC50 is > 70 µM (inactive).

In the case of `C=CCNC1=C(NS(=O)(=O)c2ccc(Br)cc2)C(=O)c2ccccc2C1=O`, the IC50 was 29.9 µM.

`COc1cccc(C2=C(NC(=O)c3ccccc3)C(=O)c3ccccc3C2=O)c1`: the IC50 was 22.5 µM.

`O=C(NC1=C(N2CCOCC2)C(=O)c2ccccc2C1=O)c1ccccc1`: the IC50 is 20.1 µM.

As to `C=CCNC1=C(N2CCN(CC)CC2)C(=O)c2ccccc2C1=O`, the IC50 was 17.9 µM.

`O=C1C(Nc2ccccc2)=C(N2CCN(c3ccccc3)CC2)C(=O)c2ccccc21`: the IC50 is > 70 µM (inactive).

With `CN1CCN(C2=C(NS(=O)(=O)c3ccc(Br)cc3)C(=O)c3ccccc3C2=O)CC1`, the IC50 was > 70 µM (inactive).

For `NC1=CC(=O)c2ccccc2C1=O`, the IC50 is 12.4 µM.

With `COc1ccc(C2=C(NC(=O)c3cccc(Cl)c3)C(=O)c3ccccc3C2=O)cc1`, the IC50 is 27.7 µM.

As to `CN1CCN(C2=C(NC(=O)c3ccc(Br)cc3)C(=O)c3ccccc3C2=O)CC1`, the IC50 is 6.69 µM.

For `O=C(NC1=C(Cl)C(=O)c2ccccc2C1=O)c1ccccc1`, the IC50 is 9.1 µM.

For the molecule `O=C1C(NS(=O)(=O)c2ccc(Br)s2)=C(N2CCSCC2)C(=O)c2ccccc21`, the IC50 is > 70 µM (inactive).

As for `C=CCNC1=C(N2CCSCC2)C(=O)c2ccccc2C1=O`, the IC50 is 10.9 µM.

Turning to `CCN1CCN(C2=C(Nc3ccccc3)C(=O)c3ccccc3C2=O)CC1`, the IC50 is 28.1 µM.

For the molecule `CC(=O)NC1=C(c2ccccc2)C(=O)c2ccccc2C1=O`, the IC50 is 18.3 µM.

With `O=C1C=C(Nc2ccccc2)C(=O)c2ccccc21`, the IC50 is 5.05 µM.

For `CCN(CC)CCCNC1=C(N(C)C(C)=O)C(=O)c2ccccc2C1=O`, the IC50 was 5.52 µM.

For `COc1ccc(C2=C(NC(=O)c3ccc(Cl)cc3)C(=O)c3ccccc3C2=O)cc1`, the IC50 is 34.6 µM.

Take `CC(=O)NC1=C(c2ccc3c(c2)oc2ccccc23)C(=O)c2ccccc2C1=O`: the IC50 was 25.3 µM.

Take `O=C(NC1=C(N2CCSCC2)C(=O)c2ccccc2C1=O)c1ccccc1`: the IC50 was 29.9 µM.

With `COc1ccc(S(=O)(=O)N(C(C)=O)c2ccc(OC(C)=O)c3ccccc23)cc1[N+](=O)[O-]`, the IC50 is 31.6 µM.

`NC1=C(NC(=O)c2ccccc2)C(=O)c2ccccc2C1=O`: the IC50 was 19.8 µM.

Consider `O=C(NC1=C(c2ccccc2)C(=O)c2ccccc2C1=O)c1ccccc1`, for which the IC50 was 26.1 µM.

As for `C=CCNC1=C(N2CCOCC2)C(=O)c2ccccc2C1=O`, the IC50 is 11 µM.

`O=C1C(Nc2ccccc2)=C(N2CCOCC2)C(=O)c2ccccc21`: the IC50 was 27 µM.

For the molecule `O=C1C(NS(=O)(=O)c2ccc(Br)cc2)=C(c2ccc(OC(F)(F)F)cc2)C(=O)c2ccccc21`, the IC50 is > 70 µM (inactive).

For the molecule `COc1ccc(C2=C(NC(=O)c3ccccc3Cl)C(=O)c3ccccc3C2=O)cc1`, the IC50 was 17.6 µM.

For the molecule `CN1CCN(C2=C(NS(=O)(=O)c3ccccc3)C(=O)c3ccccc3C2=O)CC1`, the IC50 is 18.2 µM.

In the case of `CC1CCN(CC(CS(=O)(=O)c2ccc([N+](=O)[O-])cc2)N2CCC(C)CC2)CC1` (stereo not drawn), the IC50 was > 70 µM (inactive).

As for `CCN1c2ccccc2NC2N=C(OC)C(c3ccccc3)C21` (stereo not drawn), the IC50 is 23.9 µM.

For `CN1CCN(C2=C(NC(=O)c3ccccc3)C(=O)c3ccccc3C2=O)CC1`, the IC50 was 9.27 µM.

For `CCN(CC)CCCNC1=C(Nc2ccccc2)C(=O)c2ccccc2C1=O`, the IC50 is 34 µM.

Regarding `C=C1C(=O)OC2C1CC/C(C)=C\CCC1(C)OC21` (stereo not drawn), the IC50 is > 47 µM (inactive).

Consider `C=CCNC1=C(N2CCN(C)CC2)C(=O)c2ccccc2C1=O`, for which the IC50 is 25.3 µM.

With `CC(=O)N(C)C1=C(N2CCOCC2)C(=O)c2ccccc2C1=O`, the IC50 is 10.1 µM.

Turning to `CC(=O)N(C)C1=C(N2CCN(C)CC2)C(=O)c2ccccc2C1=O`, the IC50 was 4.63 µM.

With `C[C@@H](NC1=C(Nc2ccccc2)C(=O)c2ccccc2C1=O)c1ccccc1`, the IC50 is > 70 µM (inactive).

Take `O=C(NC1=C(c2ccccc2)C(=O)c2ccccc2C1=O)c1ccc(Br)cc1`: the IC50 is > 70 µM (inactive).

For `COc1ccc(C(=O)NC2=C(c3ccc(OC(F)(F)F)cc3)C(=O)c3ccccc3C2=O)cc1`, the IC50 is > 70 µM (inactive).

Take `COc1ccc(C2=C(NC(=O)c3ccc4ccccc4c3)C(=O)c3ccccc3C2=O)cc1`: the IC50 was > 70 µM (inactive).

Regarding `CCN1CCN(C2=C(NC(=O)c3ccc(Br)cc3)C(=O)c3ccccc3C2=O)CC1`, the 50% inhibitory concentration (IC50) was 8.82 µM.

Regarding `O=C(NC1=C(N2CCN(c3ccccc3)CC2)C(=O)c2ccccc2C1=O)c1ccccc1`, the IC50 was > 70 µM (inactive).

Regarding `Cc1ccc(C(=O)NC2=C(c3ccccc3)C(=O)c3ccccc3C2=O)o1`, the IC50 is 23.6 µM.

As to `C=CCNC1=C(N(C)C(C)=O)C(=O)c2ccccc2C1=O`, the IC50 is 0.79 µM.

With `O=C1C(NS(=O)(=O)c2ccc(Br)cc2)=C(N2CCOCC2)C(=O)c2ccccc21`, the IC50 is 35.4 µM.

Regarding `CN1CCN(C2=C(NS(=O)(=O)c3cccs3)C(=O)c3ccccc3C2=O)CC1`, the IC50 was > 70 µM (inactive).

Take `COc1cccc(-c2cc(C(=O)NC3=C(Cl)C(=O)c4ccccc4C3=O)ccc2OC)c1`: the concentration for half-maximal inhibition (IC50) was 34 µM.

With `CC(=O)NC1=C(c2ccc(Cl)cc2)C(=O)c2ccccc2C1=O`, the IC50 is 13.4 µM.

Take `COc1ccc(C(=O)NC2=C(c3ccc(OC)cc3)C(=O)c3ccccc3C2=O)cc1`: the IC50 is 15.6 µM.

For `C=CCNC1=C(Cl)C(=O)c2ccccc2C1=O`, the IC50 was 9.72 µM and 12.1 µM.

As to `C=CCNC1=C(NCCCN(CC)CC)C(=O)c2ccccc2C1=O`, the IC50 was 15.6 µM.

Consider `COc1ccc(C2=C(NC(=O)c3ccc(OC)cc3-c3cccc(OC)c3)C(=O)c3ccccc3C2=O)cc1`, for which the IC50 was > 70 µM (inactive).

Regarding `CC(=O)NC1=C(c2cccc(Cl)c2)C(=O)c2ccccc2C1=O`, the concentration for half-maximal inhibition (IC50) was 14 µM.

For `O=C1C(Nc2ccccc2)=C(NS(=O)(=O)c2ccccc2[N+](=O)[O-])C(=O)c2ccccc21`, the IC50 is > 70 µM (inactive).

Regarding `O=C(NC1=C(c2ccccc2)C(=O)c2ccccc2C1=O)c1ccco1`, the IC50 was 25.7 µM.

Consider `COc1ccc(C2=C(NC(=O)c3ccccc3OC)C(=O)c3ccccc3C2=O)cc1`, for which the IC50 is > 70 µM (inactive).

For the molecule `O=C(NC1=C(N2CCOCC2)C(=O)c2ccccc2C1=O)c1ccc(Br)cc1`, the IC50 is 32 µM.

Regarding `O=C1C(Nc2ccccc2)=C(N2CCCCC2)C(=O)c2ccccc21`, the IC50 was 18.1 µM.

`COC1=C(NS(=O)(=O)c2ccccc2)C(=O)c2ccccc2C1=O`: the IC50 is 21.7 µM.

Regarding `C=CCNC1=C(NCCN(CC)CC)C(=O)c2ccccc2C1=O`, the IC50 is 14 µM.

For the molecule `CC(=O)N(C)C1=C(N2CCCCC2)C(=O)c2ccccc2C1=O`, the IC50 is 4.42 µM.

Take `COc1ccc(C2=C(NC(=O)c3cccc(OC)c3)C(=O)c3ccccc3C2=O)cc1`: the IC50 was 29 µM.
